# Assay results from publication PMC5006643 (EBioMedicine, 2016).
# Where no end group is shown, it is not given here. [ ]: non-standard residue; d: D form. sY = N[C@@H](Cc1ccc(OS(=O)(=O)O)cc1)C(=O)O
# Legend:
# [1] = tested on: HIV-1 BaL; assay: Acute HIV-1 infection assay in primary human CD4+ T cells; format: cell-based; conditions: dose-response; for inhibition of HIV-1 BaL infection: cell-free acute infection of primary human CD4+ T cells
# Method in brief: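 Peptides were stocked at 10 mg/mL in NH4OH and stored frozen. Cell-free infection of primary human CD4+ T cells used CCR5-tropic HIV-1 BaL. Test peptides were titrated for dose-response, and non-sulfated homologous peptides and a scrambled sulfated control peptide were run in parallel. Cell viability was assessed in a separate assay.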
# [2] = tested on: binding of BG505 SOSIP.664 trimer to human CCR5; format: cell-based, HIV-1; conditions: Cf2Th/syn-CCR5 canine thymocytes, flow cytometry, dose-response
# Method in brief: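 Cf2Th/syn-CCR5 cells were harvested at ~80% confluency with enzyme-free dissociation buffer. His-tagged BG505 SOSIP.664 trimer was preincubated with 2-domain sCD4 for 1 h at 4 °C, treated with test compound across a dose range, then bound to cells for 1 h at 4 °C. After washes, bound trimer was detected with PE anti-His antibody (1 h, 4 °C). Cells were fixed in 2% PFA and analysed by flow cytometry. Anti-CCR5 mAb 2D6 confirmed specificity.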
# [3] = tested on: panel of 12 HIV-1 strains; assay: Infection of CD4+ T cells by a panel of 12 HIV-1 strains; format: cell-based; conditions: 50 μM
# Method in brief: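 Cell-free infection of purified primary human CD4+ T cells, with each test compound at 50 μM. The panel had eight minimally passaged primary isolates (92US714, 92HT599, 07USLR, 07USPC, 07USSG, subtype B; 97ZA009, 98IN017, subtype C; 93BR019, subtype F) and four laboratory-expanded subtype B strains (BaL, JR-FL, ADA, IIIB). Both CCR5-tropic and CXCR4-using phenotypes were included.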
# [4] = tested on: recombinant gp120 (strain BaL); assay: SPR of monomeric gp120 binding to immobilized V2 peptide; parameters: species or system HIV-1; conditions: peptide immobilized on CM5, gp120 BaL pre-complexed with CD4-M48U
# Method in brief: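 The sulfated V2 test peptide was immobilized on a CM5 chip. Recombinant monomeric gp120 BaL (25–400 nM) was preincubated with a 2-fold molar excess of CD4-M48U […]. It was injected for 2 min at 25 μL/min in HBS with 3 mM EDTA and 0.005% Tween-20, followed by 2 min dissociation. Surfaces were regenerated with 4.5 M MgCl2.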
# [5] = tested on: soluble, stabilized gp140 trimer (BG505-SOSIP.664); assay: SPR of soluble gp140 trimer binding to immobilized V2 peptide; parameters: species or system HIV-1; conditions: SOSIP trimer 12.5-200 nM, absence of the CD4 mimic
# Method in brief: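 The sulfated V2 test peptide was immobilized on a CM5 surface. Unliganded BG505 SOSIP.664 trimer (12.5–200 nM; produced in 293FS cells, lectin-affinity and size-exclusion purified) was injected for 2 min at 25 μL/min in HBS with 3 mM EDTA and 0.005% Tween-20, followed by 2 min dissociation. Regeneration used a brief 4.5 M MgCl2 pulse.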
# [6] = tested on: sCD4:gp120 complex (gp120 BaL); assay: NMR trNOESY interaction and competition with gp120/sCD4; format: binding, HIV-1; conditions: 2D NOESY, 0.8 mM peptide
# Method in brief: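 The tyrosine-sulfated V2 peptide was 15N-labelled at Ala/Ile/Leu/Phe/Val, at 800 μM (0.8 mM). It was incubated 1 h on ice with 20 μM sCD4, 20 μM recombinant gp120 BaL, or both. Samples were exchanged into 20 mM sodium phosphate pH 6.8, 50 mM NaCl, 0.02% azide, 10% D2O. NOESY was run at 30 °C, 600 MHz, with mixing times 100/250/400 ms. For competition, 0.4 mM peptide was used with 0, 0.8 or 1.6 mM unlabelled sulfated CCR5 N-terminal peptide.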
substance,measurement,setting,value
"DPVLEF[sY]KID[sY]IELAVQK [pSCR-Tys, reference compound]",inhibition of HIV-1 BaL infection,[1],did not show significant inhibitory activity
same,inhibition of binding of sCD4-activated BG505 SOSIP.664 trimer to CCR5,[2],limited effects
KKQKVHALF[sY]KLDIVPIK [pV2αΕ-Tys],relative potency over the strain panel,[3]; compared to pV2α-Tys,generally lower potency compared to pV2α-Tys
same,number of resistant HIV-1 strains of 12,[3]; purified CD4+ T cells,3
KVQKE[sY]ALF[sY]ELDIVPID [pV2α-Tys],ka,[4],48300 M⁻¹ s⁻¹
same,binding of soluble gp140 trimer to immobilized peptide,[5],unable to bind
same,trNOE signals (binding) with sCD4:gp120 complex,"[6]; 20 μM sCD4:gp120, 30 °C",appearance of numerous NOE crosspeaks
same,trNOE signals (binding) with gp120 alone,[6]; gp120 alone,small number of weak trNOE crosspeaks
same,trNOE signals (binding) with sCD4 alone,[6]; sCD4 alone,no pV2α-Tys trNOEs signals were observed
same,inhibition of HIV-1 BaL infection,[1],potently inhibited infection
same,inhibition of binding of sCD4-activated BG505 SOSIP.664 trimer to CCR5,[2],reduced CCR5 binding of the trimer in a dose-dependent fashion
"MDYQVSSPI[sY]DIN[sY]YTSEPSQK [pCCR5-Tys, reference compound]",inhibition of HIV-1 BaL infection,[1],dose-dependent HIV-1 inhibition
same,inhibition of binding of sCD4-activated BG505 SOSIP.664 trimer to CCR5,[2],Dose-dependent inhibitory effect
same,activity against CCR5-tropic isolates,[3]; purified CD4+ T cells,restricted activity against CCR5-tropic isolates
same,activity against CXCR4-using (R5X4 and X4) isolates,[3]; purified CD4+ T cells,inactive
Tys173: pV2α version bearing a single sulfated tyrosine at position 173 (KVQKE[sY]ALFYELDIVPID),inhibition of HIV-1 BaL infection,[1],exhibited antiviral activity
Tys177: pV2α version bearing a single sulfated tyrosine at position 177 (KVQKEYALF[sY]ELDIVPID),inhibition of HIV-1 BaL infection,[1],exhibited antiviral activity
same,relative potency in inhibition of HIV-1 BaL infection,"[1]; primary CD4+ T cells, singly vs doubly sulfated peptides",more potent than Tys173
